Experimental findings from ChEMBL document CHEMBL1914330 (Eur J Med Chem, 2011) are described below.

Activity calls are given as the source filed them. The calls are words filed in the database; no cut-off is given here.

The subject of data set [1] is HT-29. The data set can be described thus: Antitumor activity against human HT-29 cells xenografted in BALB/c nude mouse assessed as reduction in tumor growth at 100 mg/kg, ip administered 3 times per week for 1 week. Format: functional. Set-up: scale not given: the % may be the effect or the level left. Particulars: route intraperitoneal. The method, boiled down:
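HT-29 cells (1 × 10⁷/mL in serum-free RPMI 1640, 0.2 mL) were injected subcutaneously in the back of nude mice. At about 300 mm³ tumours, 18 mice were randomised to vehicle or drug groups. Drug in DMSO was given i.p. at 0.01 mL/g, 100 mg/kg, three times weekly for one week. Tumour volume = (L × W²)/2 by caliper; body weight also recorded; six mice per group.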

For data set [2], the system named is HeLa. The data set can be described thus: Induction of cell cycle arrest at G2/M phase in human HeLa cells assessed as decrease in Cdc2 phosphorylation at Tyr15 at 0.25 to 5 uM after 24 hrs by Western blot analysis. It counts as functional, cell-based. An outline of the steps:
(§1)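 HeLa cells treated for 24 or 48 h were washed in cold PBS and lysed on ice for 30 min. Lysates were cleared at 15,000 × g, run on SDS-PAGE and blotted. Membranes were probed 2 h at room temperature with antibodies to the target protein, then peroxidase secondary and ECL. Blots were reprobed for β-actin as loading control.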

A further data set relates to LoVo. The data set can be described thus: Ratio of IC50 for doxorubicin-resistant human LoVo cells to IC50 for human LoVo cells. Format: functional.
The test system of data set [3] is HeLa. Kind of data set: Cell cycle arrest in human HeLa cells at G2/M phase after 24 hrs by propidium iodide staining-based flow cytometry. Format: functional. The method, boiled down:
(§2)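 HeLa cells treated for 24 h over 0.06–0.5 µM. Cells fixed in ice-cold 70% ethanol, lysed with buffer containing RNase A and 0.1% Triton X-100, and stained with PI. DNA content read by flow cytometry, including the sub-G1 fraction. Mean ± SEM of three independent experiments.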

In data set [4] the test system is HeLa. The data set can be described thus: Induction of apoptosis in human HeLa cells assessed as accumulation of necrotic cells after 24 hrs by Annexin-V-FITC/propidium iodide staining-based flow cytometric analysis. It counts as functional, cell-based. The method, boiled down: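 HeLa cells treated for 24 or 48 h, then labelled with annexin-V-FITC and PI. Analysed by flow cytometry with excitation at 488 nm and emission at 525 nm (FITC) and 585 nm (PI). Quadrants scored as live, early apoptotic, late apoptotic or necrotic. Mean ± SEM of four independent experiments.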
A general note: Flow cytometry measures light scatter and fluorescence of single cells or particles in a stream.

A further data set relates to L1210. The data set can be described thus: Antiproliferative activity against mouse L1210 cells after 2 days by coulter counter analysis. Format: functional, cell-based. Particulars: L1210, 48 h. An outline of the steps: (§3)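 Cells suspended at 300,000–500,000 cells/mL and mixed 1:1 with diluted compound. Incubated at 37 °C for two days, then counted with a Coulter counter. IC50 is the concentration inhibiting proliferation by 50%, as mean ± SE from dose-response curves of at least three independent experiments.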

For data set [5], the system named is Mus musculus. The data set can be described thus: Toxicity in BALB/c nude mouse xenografted with human HT-29 cells assessed as organism mortality at 100 mg/kg, ip administered 3 times per week for 1 week measured on day 19. It counts as organism-based. Set-up: dose 100 mg/kg, route intraperitoneal. The conditions noted are these: in vivo, 168 h. The method, boiled down:
(§4)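 HT-29 cells in log phase, suspended at 1 × 10⁷ cells/mL in serum-free RPMI 1640, 0.2 mL injected subcutaneously into the back of nude mice. At about 300 mm³, mice were randomised to vehicle or treatment groups (six per group). The compound was given in DMSO by i.p. injection at 0.01 mL/g body weight. Body weight was recorded on set days; mice were euthanised after 23 days.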

In data set [6] the test system is HeLa. The data set can be described thus: Induction of apoptosis in human HeLa cells assessed as caspase-3 activation at 0.25 to 5 uM by flow cytometry. The conditions noted are these: TDE = time-dependent effect.
Data set [7] is described as follows: Inhibition of bovine brain tubulin polymerization after 20 mins by turbidimetry. Set-up: species or system Bos taurus. The method, boiled down: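 Purified bovine brain tubulin at 10 µM was preincubated with compound in glutamate buffer at 30 °C, then cooled to 0 °C and GTP added. Samples were warmed to 30 °C in a recording spectrophotometer and assembly followed by turbidity.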

In data set [8] the test system is HeLa. The data set can be described thus: Induction of apoptosis in human HeLa cells assessed as ROS production at 0.25 to 5 uM after 24 to 48 hrs by H2-DCFDA-staining-based flow cytometric analysis. Format: functional, cell-based. An outline of the steps:
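HeLa cells treated 24 or 48 h, trypsinized and resuspended in HBSS containing HE (2.5 µM) or H₂DCFDA (0.1 µM). Incubated 10 min at 37 °C, resuspended in HBSS, and ROS read by flow cytometry. Mean ± SEM of three independent experiments.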

The subject of data set [9] is HT-29. The data set can be described thus: Cytotoxicity against human HT-29 cells. Format: functional, cell-based.
The subject of data set [10] is HeLa. Kind of data set: Induction of cell cycle arrest at G2/M phase in human HeLa cells assessed as decrease in cyclin B1 expression at 0.25 to 5 uM after 48 hrs by Western blot analysis. It counts as functional, cell-based. The method, boiled down: as §1
The test system of data set [11] is CCRF-CEM. The data set can be described thus: Antiproliferative activity against human CEM cells after 72 hrs by MTT assay. Format: functional, cell-based. The method, boiled down:
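Cells seeded at 8 × 10³ per well in complete medium and exposed to a range of compound concentrations at 37 °C for 72 h. Viability read by MTT test. IC50 taken as the concentration inhibiting proliferation by 50%.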
On the technique in general: Formazan colour is commonly taken as a measure of viable cells.

Data set [12] deals with CCRF-CEM. The data set can be described thus: Antiproliferative activity against human CEM cells after 2 days by coulter counter analysis. Format: functional, cell-based. The conditions noted are these: 48 h. The method, boiled down:
as §3

Data set [13] concerns HeLa. The data set can be described thus: Induction of apoptosis in human HeLa cells assessed as increase in hypodiploid DNA content at subG1-phase after 24 hrs by flow cytometric analysis relative to untreated control. Format: functional, cell-based. The method, boiled down: as §2
The test system of data set [14] is Mus musculus. Kind of data set: Toxicity in nude BALB/c mouse xenografted with human HT-29 cells assessed as organism mortality at 100 mg/kg, ip administered 3 times per week for 1 week measured on day 7. Particulars: in vivo, 168 h. It counts as organism-based. Set-up: dose 100 mg/kg, route intraperitoneal. The method, boiled down: as §4
In another data set the test system is MOLT-4. Kind of data set: Antiproliferative activity against human MOLT4 cells after 2 days by coulter counter analysis. Format: functional, cell-based. Particulars: MOLT-4, 48 h.

Broadly, the IC50 is the point on the concentration scale where inhibition reaches its midpoint. As for `COc1cc(C(=O)c2sc(N3CCCC3)nc2N)cc(OC)c1OC`, the Activity in the data set on HT-29 [1] is 58%; with HeLa [3], “Dose-dependent effect”; in the data set on HeLa [4] it was “Dose-dependent effect”; with Mus musculus [5] it was “Toxic”; in the data set with HeLa [6] it was “tde”; with HeLa [13] it was “Dose-dependent effect”. Besides, the Activity result with Mus musculus [14] is “Toxic”. Further, the outcome in the data set with HeLa [2] and with HeLa [8] was Active. In addition, the “Ratio IC50” value in the data set on LoVo was found to be 4.3. The IC50 in the data set on L1210 came to 370 nM; in data set [7] it was 1300 nM; in the data set with HT-29 [9], 20 nM; in the data set with CCRF-CEM [11], 20 nM; in the data set on CCRF-CEM [12], 320 nM; in the data set with MOLT-4 it was 260 nM. Besides, the result with HeLa [10] was inactive.
